Activity calls are given as the source filed them. The rule behind the calls is not given here.
Experiments:
[1] = biological target: T1, Toll-like receptor 9 (Mus musculus) (UniProt Q9EQU3); experiment: Agonist activity at mouse TLR9 expressed in HEK293 cells assessed as activation of NF-kappaB at 10 ug/mL by SEAP reporter gene assay; assay type: functional, cell-based
T1 sequence (whole entry): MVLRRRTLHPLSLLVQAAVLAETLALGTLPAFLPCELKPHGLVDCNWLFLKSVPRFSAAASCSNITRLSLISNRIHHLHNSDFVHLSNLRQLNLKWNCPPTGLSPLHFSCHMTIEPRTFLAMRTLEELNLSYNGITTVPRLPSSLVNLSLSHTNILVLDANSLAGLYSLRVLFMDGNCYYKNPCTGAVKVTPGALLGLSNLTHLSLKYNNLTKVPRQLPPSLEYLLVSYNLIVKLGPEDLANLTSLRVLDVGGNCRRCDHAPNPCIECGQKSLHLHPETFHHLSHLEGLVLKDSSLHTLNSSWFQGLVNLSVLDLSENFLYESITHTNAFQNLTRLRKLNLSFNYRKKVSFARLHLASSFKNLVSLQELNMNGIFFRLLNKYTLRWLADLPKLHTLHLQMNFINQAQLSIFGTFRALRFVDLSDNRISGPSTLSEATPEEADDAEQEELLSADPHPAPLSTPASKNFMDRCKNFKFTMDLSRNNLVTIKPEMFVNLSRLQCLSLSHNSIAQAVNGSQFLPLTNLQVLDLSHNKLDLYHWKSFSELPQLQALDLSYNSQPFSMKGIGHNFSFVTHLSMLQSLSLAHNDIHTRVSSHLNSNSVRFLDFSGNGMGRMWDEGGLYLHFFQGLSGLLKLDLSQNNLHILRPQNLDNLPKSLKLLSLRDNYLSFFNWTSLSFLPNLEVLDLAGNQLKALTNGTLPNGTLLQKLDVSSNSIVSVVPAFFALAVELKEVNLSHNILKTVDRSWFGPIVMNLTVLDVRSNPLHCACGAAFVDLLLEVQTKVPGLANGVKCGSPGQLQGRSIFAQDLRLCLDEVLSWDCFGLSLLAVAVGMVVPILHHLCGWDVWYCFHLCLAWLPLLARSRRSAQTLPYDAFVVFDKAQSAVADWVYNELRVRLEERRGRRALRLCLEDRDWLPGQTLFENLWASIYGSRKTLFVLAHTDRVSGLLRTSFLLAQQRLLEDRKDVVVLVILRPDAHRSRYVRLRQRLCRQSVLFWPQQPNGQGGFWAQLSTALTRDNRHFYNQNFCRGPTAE
How it was run: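 HEK293 cells stably expressing mouse TLR9 were transiently transfected with a SEAP reporter for 6 h. Compounds were added at 10 µg/mL for 18 h. SEAP was read with Quanti-Blue substrate and expressed as fold change in NF-κB activity.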

[2] = system: Mus musculus; experiment: Inhibition of 5'-TCTGACRTTCT-X-TCTTRCAGTCT-3'-induced IL12 production in C57BL/6 mouse pretreated before up to 48 hrs of induction at 10 mg/kg, sc; assay type: functional, organism-based; set-up: dose 10 mg/kg
How it was run: (§1)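 C57BL/6 mice received antagonist or control 10 mg/kg sc, either with TLR9 agonist 0.25 mg/kg sc or up to 48 h before it. Serum IL-12 was measured 2 h after agonist. Two or three independent experiments; mean ± SEM, Student's t test versus PBS.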

[3] = system: Mus musculus; experiment: Inhibition of 5'-TCTGACRTTCT-X-TCTTRCAGTCT-3'-induced IL12 production in C57BL/6 mouse at 10 mg/kg, sc; assay type: functional, organism-based; set-up: dose 10 mg/kg; how it was run: as §1
[4] = system: Mus musculus; experiment: Induction of IL6 secretion in C57BL/6 mouse at 0.25 mg/kg, sc; assay type: functional, organism-based; set-up: dose 0.25 mg/kg
How it was run: (§2)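 Female C57BL/6 mice, 6–8 weeks old (n=3), were injected sc with single compounds at 0.25 or 20 mg/kg. Serum was collected by retro-orbital bleed 2 h later and cytokines were measured by Luminex mouse 20-plex assay.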

[5] = system: Mus musculus; experiment: Induction of IP10 secretion in C57BL/6 mouse at 0.25 mg/kg, sc; assay type: functional, organism-based; set-up: dose 0.25 mg/kg; how it was run: as §2
[6] = system: Mus musculus; experiment: Induction of cytokine MCP1 secretion in C57BL/6 mouse at 0.25 mg/kg, sc; assay type: functional, organism-based; set-up: dose 0.25 mg/kg; how it was run: as §2
[7] = system: Mus musculus; experiment: Induction of cytokine MIG secretion in C57BL/6 mouse at 0.25 mg/kg, sc; assay type: functional, organism-based; set-up: dose 0.25 mg/kg; how it was run: as §2
[8] = system: Mus musculus; experiment: Induction of IL12 secretion in C57BL/6 mouse at 0.25 mg/kg, sc; assay type: functional, organism-based; set-up: dose 0.25 mg/kg; how it was run: as §2
[9] = system: Mus musculus; experiment: Induction of IL10 secretion in C57BL/6 mouse at 0.25 mg/kg, sc; assay type: functional, organism-based; set-up: dose 0.25 mg/kg; how it was run: as §2
[10] = biological target: T1, Toll-like receptor 9 (Mus musculus); experiment: Agonist activity at TLR9 in mouse J774 cells assessed as of NF-kappaB activation; assay type: functional, cell-based
How it was run: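 Murine J774 macrophages grown in DMEM with 10% FBS and plated at 5×10^6 cells/well. Nuclear extracts taken 1 h after agonist addition. NF-κB detected by EMSA on native polyacrylamide gels with autoradiography.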

[11] = system: Mus musculus; experiment: Induction of cytokine KC secretion in C57BL/6 mouse at 0.25 mg/kg, sc; assay type: functional, organism-based; set-up: dose 0.25 mg/kg; how it was run: as §2
[12] = system: PBMC; experiment: Inhibition of 5'-TCTGTCRTTCT-X-TCTTRCTGTCT-5'-induced human PBMC proliferation treated 72 hrs before induction; assay type: functional, cell-based
[13] = biological target: T1, Toll-like receptor 9 (Mus musculus); experiment: Antagonist activity at mouse TLR9 expressed in HEK293 cells assessed as inhibition of 5'-CTATCTGTCGTTCTCTGT-3'-induced NF-kappaB activation by SEAP reporter gene assay; assay type: functional, cell-based
How it was run: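 Mouse TLR9-HEK293 cells were transfected with a SEAP reporter for 6 h. They were then stimulated for 18 h with agonist (0.25 or 0.5 µg/mL) plus increasing antagonist concentrations or set agonist:antagonist ratios. Quanti-Blue read-out, reported as % NF-κB activity with agonist alone as 100%.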

Activity [1]	Activity [10]	Activity [13]	Compound	Activity [2]	Activity [3]	Activity [4]	Activity [5]	Activity [6]	Activity [7]	Activity [8]	Activity [9]	Activity [11]	Activity [12]
inactive			CO[C@@H]1[C@H](OP(=O)(S)OC[C@H]2O[C@@H](n3cnc4c(N)ncnc43)[C@H](OC)[C@@H]2OP(=O)(S)OC[C@H]2O[C@@H](n3ccc(N)nc3=O)C[C@@H]2OP(=O)(S)OC[C@H]2O[C@@H](n3ccc(N)nc3=O)C[C@@H]2OP(=O)(S)OC[C@H]2O[C@@H](n3cc(C)c(=O)[nH]c3=O)C[C@@H]2OP(=O)(S)OC[C@H]2O[C@@H](n3cc(C)c(=O)[nH]c3=O)C[C@@H]2OP(=O)(S)OC[C@H]2O[C@@H](n3ccc(N)nc3=O)C[C@@H]2OP(=O)(S)OC[C@H]2O[C@@H](n3cc(C)c(=O)[nH]c3=O)C[C@@H]2OP(=O)(S)OC[C@H]2O[C@@H](n3ccc(N)nc3=O)C[C@@H]2OP(=O)(S)OC[C@H]2O[C@@H](n3cc(C)c(=O)[nH]c3=O)C[C@@H]2OP(=O)(S)OC[C@H]2O[C@@H](n3cnc4c(=O)[nH]c(N)nc43)C[C@@H]2OP(=O)(S)OC[C@H]2O[C@@H](n3cc(C)c(=O)[nH]c3=O)C[C@@H]2O)[C@@H](COP(=O)(S)O[C@H]2C[C@H](n3cc(C)c(=O)[nH]c3=O)O[C@@H]2COP(=O)(S)O[C@H]2[C@@H](O)[C@H](n3ccc(N)nc3=O)O[C@@H]2COP(=O)(S)O[C@H]2C[C@H](n3cc(C)c(=O)[nH]c3=O)O[C@@H]2COP(=O)(S)O[C@H]2C[C@H](n3cnc4c(N)ncnc43)O[C@@H]2COP(=O)(S)O[C@H]2C[C@H](n3cc(C)c(=O)[nH]c3=O)O[C@@H]2COP(=O)(S)O[C@@H]2C[C@@H](n3ccc(N)nc3=O)O[C@H]2CO)O[C@H]1n1ccc(N)nc1=O (stereo not given in full)	inactive	inactive								
Active	Active		Cc1cn([C@H]2C[C@H](OP(=O)(S)OC[C@H]3O[C@@H](n4ccc(N)nc4=O)C[C@@H]3OP(=O)(S)OC[C@H]3O[C@@H](n4cc(C)c(=O)[nH]c4=O)C[C@@H]3OP(=O)(S)OC[C@H]3O[C@@H](n4cnc5c(=O)[nH]c(N)nc54)C[C@@H]3OP(=O)(S)OC[C@H]3O[C@@H](n4cnc5c(N)ncnc54)C[C@@H]3OP(=O)(S)OC[C@H]3O[C@@H](n4ccc(N)nc4=O)C[C@@H]3OP(=O)(S)OC[C@H]3O[C@@H](n4ccc5c(N)ncnc54)C[C@@H]3OP(=O)(S)OC[C@H]3O[C@@H](n4cc(C)c(=O)[nH]c4=O)C[C@@H]3OP(=O)(S)OC[C@H]3O[C@@H](n4cc(C)c(=O)[nH]c4=O)C[C@@H]3OP(=O)(S)OC[C@H]3O[C@@H](n4ccc(N)nc4=O)C[C@@H]3OP(=O)(S)OC[C@H]3O[C@@H](n4cc(C)c(=O)[nH]c4=O)C[C@@H]3OP(=O)(S)OCC(O)COP(=O)(S)O[C@H]3C[C@H](n4cc(C)c(=O)[nH]c4=O)O[C@@H]3COP(=O)(S)O[C@H]3C[C@H](n4ccc(N)nc4=O)O[C@@H]3COP(=O)(S)O[C@H]3C[C@H](n4cc(C)c(=O)[nH]c4=O)O[C@@H]3COP(=O)(S)O[C@H]3C[C@H](n4cc(C)c(=O)[nH]c4=O)O[C@@H]3COP(=O)(S)O[C@H]3C[C@H](n4ccc5c(=O)[nH]c(N)nc54)O[C@@H]3COP(=O)(S)O[C@H]3C[C@H](n4ccc(N)nc4=O)O[C@@H]3COP(=O)(S)O[C@H]3C[C@H](n4cnc5c(N)ncnc54)O[C@@H]3COP(=O)(S)O[C@H]3C[C@H](n4cnc5c(=O)[nH]c(N)nc54)O[C@@H]3COP(=O)(S)O[C@H]3C[C@H](n4cc(C)c(=O)[nH]c4=O)O[C@@H]3COP(=O)(S)O[C@H]3C[C@H](n4ccc(N)nc4=O)O[C@@H]3COP(=O)(S)O[C@H]3C[C@H](n4cc(C)c(=O)[nH]c4=O)O[C@@H]3CO)[C@@H](CO)O2)c(=O)[nH]c1=O (stereo not given in full)			Active	Active	Active	Active	Active	Active	Active	
inactive		Active	CO[C@@H]1[C@H](OP(=O)(S)OC[C@H]2O[C@@H](n3ccc(N)nc3=O)C[C@@H]2OP(=O)(S)OC[C@H]2O[C@@H](n3cnc4c(=O)[nH]c(N)nc43)C[C@@H]2OP(=O)(S)OC[C@H]2O[C@@H](n3cc(C)c(=O)[nH]c3=O)C[C@@H]2OP(=O)(S)OC[C@H]2O[C@@H](n3cc(C)c(=O)[nH]c3=O)C[C@@H]2OP(=O)(S)OC[C@H]2O[C@@H](n3ccc(N)nc3=O)C[C@@H]2OP(=O)(S)OC[C@H]2O[C@@H](n3cc(C)c(=O)[nH]c3=O)C[C@@H]2OP(=O)(S)OC[C@H]2O[C@@H](n3ccc(N)nc3=O)C[C@@H]2OP(=O)(S)OC[C@H]2O[C@@H](n3cc(C)c(=O)[nH]c3=O)C[C@@H]2OP(=O)(S)OC[C@H]2O[C@@H](n3cnc4c(=O)[nH]c(N)nc43)C[C@@H]2OP(=O)(S)OC[C@H]2O[C@@H](n3cc(C)c(=O)[nH]c3=O)C[C@@H]2O)[C@@H](COP(=O)(S)O[C@H]2[C@@H](OC)[C@H](n3cnc4c(=O)[nH]c(N)nc43)O[C@@H]2COP(=O)(S)O[C@H]2C[C@H](n3cc(C)c(=O)[nH]c3=O)O[C@@H]2COP(=O)(S)O[C@H]2C[C@H](n3ccc(N)nc3=O)O[C@@H]2COP(=O)(S)O[C@H]2C[C@H](n3cc(C)c(=O)[nH]c3=O)O[C@@H]2COP(=O)(S)O[C@H]2C[C@H](n3cnc4c(N)ncnc43)O[C@@H]2COP(=O)(S)O[C@H]2C[C@H](n3cc(C)c(=O)[nH]c3=O)O[C@@H]2COP(=O)(S)O[C@@H]2C[C@@H](n3ccc(N)nc3=O)O[C@H]2CO)O[C@H]1n1ccc(=O)[nH]c1=O (stereo not given in full)										Active

— ChEMBL document CHEMBL1140884, “Oligodeoxyribonucleotide-based antagonists for Toll-like receptors 7 and 9” (2009)
